Reference: ChEMBL document CHEMBL1137665, “Antistaphylococcal activity of CG400549, a new experimental FabI inhibitor, compared with that of other agents” (2007)
≈ marks a conversion by molar mass, not a printed value.

What was measured:
Staphylococcus aureus [1] = assay: Antimicrobial activity against vancomycin-intermediate Staphylococcus aureus 555 Hershey after 50 passages by multi-step resistance selection technique; format: functional
How it was run: (§1)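 Multistep selection: 10 S. aureus strains (8 MRSA incl. two VRSA, two VISA; 2 MSSA) serially passaged daily at subinhibitory concentrations of each antimicrobial; MICs of mutants retested and compared with parent; clone identity versus parent confirmed by pulsed-field gel electrophoresis at study end.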

Staphylococcus aureus [2] = assay: Antimicrobial activity against vancomycin-resistant Staphylococcus aureus 509 Michigan by agar dilution CLSI method; format: functional
How it was run: (§2)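 Agar dilution MIC per CLSI methodology; calcium supplemented for daptomycin testing; vancomycin plates read after a full 24-h incubation.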

Staphylococcus aureus [3] = assay: Antimicrobial activity against vancomycin-intermediate Staphylococcus aureus 555 Hershey after 14 passages with CG400549 measured after 10 antibiotic-free subculture by multi-step resistance selection technique; format: functional
How it was run: (§3)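 Multistep-selected mutants (daily passage at subinhibitory drug levels) then subcultured 10 times daily on antibiotic-free medium; MIC redetermined afterwards and compared with the MIC recorded at the end of selection; clone identity to parent checked by pulsed-field gel electrophoresis.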

Staphylococcus aureus [4] = assay: microbe, parasite or virus in culture; conditions: 525
Staphylococcus aureus [5] = assay: Antimicrobial activity against vancomycin-intermediate Staphylococcus aureus 504 after 22 passages with Linezolid measured after 10 times antibiotic-free subculture by multi-step resistance selection technique; format: functional; how it was run: as §3
Staphylococcus aureus [6] = assay: Antimicrobial activity against vancomycin-resistant Staphylococcus aureus 509 Michigan after 14 passages with CG400549 measured after 10 antibiotic-free subculture by multi-step resistance selection technique; format: functional; how it was run: as §3
Staphylococcus aureus [7] = assay: Antimicrobial activity against vancomycin-intermediate Staphylococcus aureus 504 after 50 passages by multi-step resistance selection technique; format: functional
How it was run: (§4)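 Multistep selection: S. aureus strains (MSSA and MRSA, including VISA and VRSA) were passaged serially once daily in subinhibitory concentrations of each antimicrobial. Mutant and parent identities were confirmed by pulsed-field gel electrophoresis at the end of the study. Mutant MIC stability was checked after 10 daily subcultures on antibiotic-free media.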

Staphylococcus aureus [8] = assay: Antimicrobial activity against community-acquired vancomycin-intermediate Staphylococcus aureus 504 by agar dilution CLSI method; format: functional
How it was run: (§5)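 CLSI agar dilution MIC against S. aureus clinical isolates. Calcium was added to the medium for daptomycin testing. Vancomycin plates were read after a full 24-h incubation.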

Staphylococcus aureus [9] = assay: Antimicrobial activity against vancomycin-resistant Staphylococcus aureus 510 Hershey by agar dilution CLSI method; format: functional; how it was run: as §2
Staphylococcus aureus [10] = assay: microbe, parasite or virus in culture; conditions: 543
Staphylococcus aureus [11] = assay: Antimicrobial activity against panton-valentine leukocidin-positive community-acquired methicillin-resistant Staphylococcus aureus 490 after 50 passages by multi-step resistance selection technique
Staphylococcus aureus [12] = assay: Antimicrobial activity against vancomycin-resistant Staphylococcus aureus 509 Michigan after 28 passages with Linezolid measured after 10 antibiotic-free subculture by multi-step resistance selection technique; format: functional; how it was run: as §3
Staphylococcus aureus [13] = assay: Antimicrobial activity against vancomycin-intermediate Staphylococcus aureus 555 Hershey by agar dilution CLSI method; format: functional; how it was run: as §2
Staphylococcus aureus [14] = assay: Antimicrobial activity against methicillin-susceptible Staphylococcus aureus by agar dilution CLSI method; format: functional; how it was run: as §5
Staphylococcus aureus [15] = assay: microbe, parasite or virus in culture; conditions: 547
Staphylococcus aureus [16] = assay: Antimicrobial activity against methicillin-susceptible Staphylococcus aureus 540 after 50 passages by multi-step resistance selection technique
Staphylococcus aureus [17] = assay: Antimicrobial activity against methicillin-resistant Staphylococcus aureus by agar dilution CLSI method; format: functional; how it was run: as §5
Staphylococcus aureus [18] = assay: microbe, parasite or virus in culture; conditions: 481
Staphylococcus aureus [19] = assay: Antimicrobial activity against vancomycin-resistant Staphylococcus aureus 510 Hershey after 14 passages with CG400549 measured after 10 antibiotic-free subculture by multi-step resistance selection technique; format: functional; how it was run: as §3
Staphylococcus aureus [20] = assay: Antimicrobial activity against vancomycin-resistant Staphylococcus aureus 509 Michigan after 20 passages with daptomycin measured after 10 antibiotic-free subculture by multi-step resistance selection technique; format: functional; how it was run: as §3
Staphylococcus aureus [21] = assay: Antimicrobial activity against methicillin-susceptible Staphylococcus aureus 543 after 15 passages by multi-step resistance selection technique; format: functional
How it was run: (§6)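 Multistep selection by daily serial passage of each strain in subinhibitory drug concentrations for the stated number of passages. Mutant MIC was then determined. Identity of mutants and parents was confirmed by pulsed-field gel electrophoresis.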

Staphylococcus aureus [22] = assay: Antimicrobial activity against vancomycin-intermediate Staphylococcus aureus 504 after 22 passages by multi-step resistance selection technique; format: functional; how it was run: as §4
Staphylococcus aureus [23] = assay: Antimicrobial activity against methicillin-susceptible Staphylococcus aureus 543 after 15 passages with Linezolid measured after 10 antibiotic-free subculture by multi-step resistance selection technique; format: functional
How it was run: (§7)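 Mutants from multistep daily serial passage in subinhibitory drug were then subcultured daily 10 times on antibiotic-free medium. MIC was redetermined after these subcultures to assess stability. Clone identity was checked by pulsed-field gel electrophoresis.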

Staphylococcus aureus [24] = assay: Antimicrobial activity against methicillin-resistant Staphylococcus aureus 481 after single-step resistance selection by agar dilution CLSI method; format: functional
How it was run: (§8)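 Single-step selection on drug-containing agar across 10 strains (2 MSSA, 8 MRSA, including VRSA and VISA). Colonies arising on confluent background growth were retested by CLSI agar dilution MIC. Resistance was defined as an MIC more than 4× the parent MIC.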

Staphylococcus aureus [25] = assay: Antimicrobial activity against methicillin-resistant Staphylococcus aureus 547 after single-step resistance selection by agar dilution CLSI method; format: functional; how it was run: as §8
Staphylococcus aureus [26] = assay: Antimicrobial activity against vancomycin-resistant Staphylococcus aureus 509 Michigan after 28 passages by multi-step resistance selection technique; format: functional; how it was run: as §1
Staphylococcus aureus [27] = assay: Antimicrobial activity against methicillin and vancomycin-resistant Staphylococcus aureus 510 after single-step resistance selection by agar dilution CLSI method; format: functional; how it was run: as §8
Staphylococcus aureus [28] = assay: Antimicrobial activity against panton-valentine leukocidin-positive community-acquired methicillin-resistant Staphylococcus aureus 490 after 22 passages by multi-step resistance selection technique; format: functional; how it was run: as §1
Staphylococcus aureus [29] = assay: Antimicrobial activity against methicillin-resistant Staphylococcus aureus 547 after 48 passages by multi-step resistance selection technique; format: functional; how it was run: as §6
Staphylococcus aureus [30] = assay: Antimicrobial activity against vancomycin-resistant Staphylococcus aureus 510 Hershey after 50 passages by multi-step resistance selection technique; format: functional; how it was run: as §1
Staphylococcus aureus [31] = assay: Antimicrobial activity against methicillin and vancomycin-resistant Staphylococcus aureus 509 after single-step resistance selection by agar dilution CLSI method; format: functional; how it was run: as §8
Staphylococcus aureus [32] = assay: Antimicrobial activity against panton-valentine leukocidin-negative community-acquired methicillin-resistant Staphylococcus aureus 481 after 37 passages with Linezolid measured after 10 antibiotic-free subculture by multi-step resistance selection technique; format: functional; how it was run: as §7
Staphylococcus aureus [33] = assay: Antimicrobial activity against methicillin-resistant Staphylococcus aureus 490 after single-step resistance selection by agar dilution CLSI method; format: functional; how it was run: as §8
Staphylococcus aureus [34] = assay: Antimicrobial activity against methicillin-resistant Staphylococcus aureus 547 after 48 passages with Linezolid measured after 10 antibiotic-free subculture by multi-step resistance selection technique; format: functional; how it was run: as §7
Staphylococcus aureus [35] = assay: Antimicrobial activity against methicillin-resistant vancomycin-intermediate Staphylococcus aureus 504 after single-step resistance selection by agar dilution CLSI method; format: functional; how it was run: as §8
Staphylococcus aureus [36] = assay: Antimicrobial activity against methicillin-susceptible Staphylococcus aureus 543 after single-step resistance selection by agar dilution CLSI method; format: functional; how it was run: as §8
Staphylococcus aureus [37] = assay: Antimicrobial activity against methicillin-susceptible Staphylococcus aureus 540 after 36 passages by multi-step resistance selection technique; format: functional; how it was run: as §6
Staphylococcus aureus [38] = assay: Antimicrobial activity against methicillin-resistant vancomycin-intermediate Staphylococcus aureus 555 after single-step resistance selection by agar dilution CLSI method; format: functional; how it was run: as §8
Staphylococcus aureus [39] = assay: Antimicrobial activity against methicillin-susceptible Staphylococcus aureus 540 after single-step resistance selection by agar dilution CLSI method; format: functional; how it was run: as §8
Staphylococcus aureus [40] = assay: Antimicrobial activity against methicillin-susceptible Staphylococcus aureus 540 after 36 passages with Linezolid measured after 10 antibiotic-free subculture by multi-step resistance selection technique; format: functional; how it was run: as §7
Staphylococcus aureus [41] = assay: Antimicrobial activity against methicillin-resistant Staphylococcus aureus 525 after single-step resistance selection by agar dilution CLSI method; format: functional; how it was run: as §8
Staphylococcus aureus [42] = assay: Antimicrobial activity against panton-valentine leukocidin-positive community-acquired methicillin-resistant Staphylococcus aureus 490 after 22 passages with Linezolid measured after 10 antibiotic-free subculture by multi-step resistance selection technique; format: functional; how it was run: as §3
Staphylococcus aureus [43] = assay: Antimicrobial activity against panton-valentine leukocidin-negative community-acquired methicillin-resistant Staphylococcus aureus 481 after 37 passages by multi-step resistance selection technique; format: functional; how it was run: as §6

SMILES: CN[C@H](CC(C)C)C(=O)N[C@H]1C(=O)N[C@@H](CC(N)=O)C(=O)N[C@H]2C(=O)N[C@H]3C(=O)N[C@H](C(=O)N[C@H](C(=O)O)c4cc(O)cc(O)c4-c4cc3ccc4O)[C@H](O)c3ccc(c(Cl)c3)Oc3cc2cc(c3O[C@@H]2O[C@H](CO)[C@@H](O)[C@H](O)[C@H]2O[C@H]2C[C@](C)(N)[C@H](O)[C@H](C)O2)Oc2ccc(cc2Cl)[C@H]1O [VANCOMYCIN]
- MIC (Staphylococcus aureus [1]): 8 µg/mL (≈ 5.52 µM)
- MIC (Staphylococcus aureus [2]): > 64 µg/mL
- MIC (Staphylococcus aureus [3]): 8 µg/mL (≈ 5.52 µM)
- MIC (Staphylococcus aureus [4]): 8 µg/mL (≈ 5.52 µM)
- MIC (Staphylococcus aureus [5]): 8 µg/mL (≈ 5.52 µM)
- MIC (Staphylococcus aureus [6]): 16 µg/mL (≈ 11 µM)
- MIC (Staphylococcus aureus [7]): 8 µg/mL (≈ 5.52 µM)
- MIC (Staphylococcus aureus [8]): 8 µg/mL (≈ 5.52 µM)
- MIC (Staphylococcus aureus [9]): 64 µg/mL (≈ 44.2 µM)
- MIC (Staphylococcus aureus [10]): 8 µg/mL (≈ 5.52 µM)
- MIC (Staphylococcus aureus [11]): 8 µg/mL (≈ 5.52 µM)
- MIC (Staphylococcus aureus [12]): > 64 µg/mL
- MIC (Staphylococcus aureus [13]): 8 µg/mL (≈ 5.52 µM)
- MIC50 (Staphylococcus aureus [14]): 1 µg/mL (≈ 0.69 µM)
- MIC90 (Staphylococcus aureus [14]): 2 µg/mL (≈ 1.38 µM)
- MIC (Staphylococcus aureus [15]): 8 µg/mL (≈ 5.52 µM)
- MIC (Staphylococcus aureus [16]): 8 µg/mL (≈ 5.52 µM)
- MIC50 (Staphylococcus aureus [17]): 1 µg/mL (≈ 0.69 µM)
- MIC90 (Staphylococcus aureus [17]): 2 µg/mL (≈ 1.38 µM)
- MIC (Staphylococcus aureus [18]): 8 µg/mL (≈ 5.52 µM)
- MIC (Staphylococcus aureus [19]): 16 µg/mL (≈ 11 µM)
- MIC (Staphylococcus aureus [20]): 32 µg/mL (≈ 22.1 µM)

SMILES: CC(=O)NC[C@H]1CN(c2ccc(N3CCOCC3)c(F)c2)C(=O)O1 [LINEZOLID]
- MIC (Staphylococcus aureus [21]): 32 µg/mL (≈ 94.9 µM)
- MIC (Staphylococcus aureus [22]): 8 µg/mL (≈ 23.7 µM)
- MIC (Staphylococcus aureus [23]): 32 µg/mL (≈ 94.9 µM)
- MIC (Staphylococcus aureus [24]): 0.5 µg/mL (≈ 1.48 µM)
- MIC (Staphylococcus aureus [25]): 0.5 µg/mL (≈ 1.48 µM)
- MIC (Staphylococcus aureus [26]): 16 µg/mL (≈ 47.4 µM)
- MIC (Staphylococcus aureus [27]): 0.5 µg/mL (≈ 1.48 µM)
- MIC (Staphylococcus aureus [28]): 32 µg/mL (≈ 94.9 µM)
- MIC (Staphylococcus aureus [29]): 32 µg/mL (≈ 94.9 µM)
- MIC (Staphylococcus aureus [30]): 16 µg/mL (≈ 47.4 µM)
- MIC (Staphylococcus aureus [31]): 0.5 µg/mL (≈ 1.48 µM)
- MIC (Staphylococcus aureus [32]): 32 µg/mL (≈ 94.9 µM)
- MIC (Staphylococcus aureus [33]): 0.5 µg/mL (≈ 1.48 µM)
- MIC (Staphylococcus aureus [34]): 32 µg/mL (≈ 94.9 µM)
- MIC (Staphylococcus aureus [5]): 8 µg/mL (≈ 23.7 µM)
- MIC (Staphylococcus aureus [8]): 1 µg/mL (≈ 2.96 µM)
- MIC (Staphylococcus aureus [35]): 0.5 µg/mL (≈ 1.48 µM)
- MIC (Staphylococcus aureus [36]): 0.5 µg/mL (≈ 1.48 µM)
- MIC (Staphylococcus aureus [12]): 32 µg/mL (≈ 94.9 µM)
- MIC (Staphylococcus aureus [37]): 32 µg/mL (≈ 94.9 µM)
- MIC (Staphylococcus aureus [38]): 0.5 µg/mL (≈ 1.48 µM)
- MIC (Staphylococcus aureus [39]): 0.5 µg/mL (≈ 1.48 µM)
- MIC (Staphylococcus aureus [40]): 16 µg/mL (≈ 47.4 µM)
- MIC50 (Staphylococcus aureus [14]): 1 µg/mL (≈ 2.96 µM)
- MIC90 (Staphylococcus aureus [14]): 2 µg/mL (≈ 5.93 µM)
- MIC (Staphylococcus aureus [41]): 0.5 µg/mL (≈ 1.48 µM)
- MIC50 (Staphylococcus aureus [17]): 1 µg/mL (≈ 2.96 µM)
- MIC90 (Staphylococcus aureus [17]): 2 µg/mL (≈ 5.93 µM)
- MIC (Staphylococcus aureus [42]): 32 µg/mL (≈ 94.9 µM)
- MIC (Staphylococcus aureus [43]): 32 µg/mL (≈ 94.9 µM)
